In the library only some 0.77% were active in any assay of this set; here they are far more common.
mIAP block = inhibitors of mouse IAP, primary screen, biochemical, luminescence, uHTS | intestinal alkaline phosphatase [Mus musculus] | purified mouse IAP, CDP-Star luminescence, 30 min | inhibition, % at 10 µM | 330,000 tested, 0.2% active | AID 2806, 2010;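 active means inhibition of at least 40% at 10 µM in the primary screen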;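 further: plate controls were DMSO with enzyme for no effect and no enzyme wells for full effect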
hIAP inh = human IAP inhibitors, primary screen, biochemical, luminescence, uHTS. Intestinal-type alkaline phosphatase (Homo sapiens), P09923. purified IAP, CDP-Star luminescence, 30 min. inhibition, % at 10 µM. 330,000 tested, 0.12% active;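 active means inhibition reaching a set limit with compound at 10 µM in the primary screen, cut at about 35% in these data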;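 further: plate controls were DMSO wells with enzyme for no effect and no-enzyme buffer wells for full effect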
Target sequence (P09923 whole entry, looked up): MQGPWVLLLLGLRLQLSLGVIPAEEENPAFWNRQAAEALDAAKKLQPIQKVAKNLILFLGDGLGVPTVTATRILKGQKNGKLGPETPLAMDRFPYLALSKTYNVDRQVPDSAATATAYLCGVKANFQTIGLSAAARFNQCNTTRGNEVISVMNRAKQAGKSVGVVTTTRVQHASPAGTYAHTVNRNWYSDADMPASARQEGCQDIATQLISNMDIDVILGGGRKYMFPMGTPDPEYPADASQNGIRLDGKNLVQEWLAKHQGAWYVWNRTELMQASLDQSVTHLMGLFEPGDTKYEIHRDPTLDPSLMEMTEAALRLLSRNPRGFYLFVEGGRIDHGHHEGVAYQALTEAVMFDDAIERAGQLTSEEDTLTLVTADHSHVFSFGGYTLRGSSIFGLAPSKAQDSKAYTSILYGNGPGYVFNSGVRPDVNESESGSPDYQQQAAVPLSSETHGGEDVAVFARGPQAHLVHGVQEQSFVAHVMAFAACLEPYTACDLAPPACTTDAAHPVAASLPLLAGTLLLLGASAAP
mIAP activ = activators of mouse IAP, primary screen, biochemical, luminescence, uHTS; intestinal alkaline phosphatase [Mus musculus]; muIAP, CDP-Star luminescence, 30 min; active compounds read high; 1 = vehicle-only enzyme signal, 0 = enzyme-free wells; activation factor at 10 µM; 330,000 tested, 0.24% active;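 active means activation factor of at least 2 at 20 µM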
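also added = chemiluminescent substrate CDP-Star | test system = mouse IAP enzyme | signal = chemiluminescence readout | compound = DMSO-dissolved test compounds | incubation = 30 min at room temperature | benchmarks = DMSO wells, no-enzyme wells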
hIAP activ = human IAP activators, primary screen, biochemical, luminescence, uHTS; Intestinal-type alkaline phosphatase (Homo sapiens), P09923; purified human IAP, CDP-Star luminescence, 30 min; active compounds read high; 1 = vehicle-only enzyme, 0 = enzyme-free background; activation factor at 10 µM; 330,000 tested, 0.16% active; AID 2524, 2010;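 active means activation factor of the enzyme at least 2-fold when tested at 20 µM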
bIAP inhibitor = bovine intestinal alkaline phosphatase inhibitors, primary screen, selectivity assay for TNAP inhibitor project, biochemical, bovine IAP, CDP-star luminescence. inhibition, % at 20 µM. purified bovine IAP, 30 min. 190,000 tested, under 10 active. alkaline phosphatase, intestinal [Bos taurus]. AID 1019, 2008;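 active means over 50% inhibition of intestinal alkaline phosphatase at 20 µM in the single-dose screen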
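Assay system: bovine IAP enzyme; medium: DEA buffer 100 mM, pH 9.8, with MgCl2 1.0 mM, ZnCl2 0.02 mM; doses: 20 µM single dose; incubation: enzyme reaction for 30 min at room temperature; detection: CDP-star luminescence signal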
bIAP act = bovine intestinal alkaline phosphatase activators, primary screen, biochemical, bovine IAP, CDP-star luminescence | purified bovine IAP, 30 min; active compounds read high; fold of DMSO-control signal, blank-subtracted | 200,000 tested, 0.17% active | activation factor at 20 µM | alkaline phosphatase, intestinal [Bos taurus];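 active means activation factor of 2 or more at 20 µM, a signal rise over negative controls twice the positive control's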
mIAP inh confirm = inhibitors of mouse IAP, confirmation, biochemical, luminescence, single concentration. shares compounds with mIAP block. purified mouse IAP, CDP-Star luminescence, 30 min. inhibition, % at 10 µM. 11,000 tested, 4.7% active;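 active means inhibition of at least 40% at 10 µM in either of the two replicates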;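 further: plate controls were DMSO wells with enzyme for no effect and buffer wells lacking enzyme for full effect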
An asterisk follows results filed as active; i = inactive; · = not tested or not shown.

SMILES	mIAP block	hIAP inh	mIAP activ	hIAP activ	bIAP inhibitor	bIAP act	mIAP inh confirm
Cc1ccc(/C=C2\SC(=S)N(/N=C/c3cc([N+](=O)[O-])ccc3O)C2=O)o1	82*	18	0.18	0.81	0	1	86*
CC1=C(C#N)C(=O)N(C2CCS(=O)(=O)C2)C(=O)/C1=C\c1ccco1 (stereo not given)	47*	-8	0.53	1.1	·	·	·
Cc1cc(NC(=O)Nc2ccc(Cl)c(Cl)c2)n(-c2ccccc2)n1	-327	-55	4.3*	1.5	·	·	-179
CCc1ccc(CN2CCC(C(=O)Nc3cccc(-c4nnc(C)s4)c3)CC2)o1	2	-21	0.97	1.2	·	·	·
Cc1onc(-c2ccccc2)c1C1=N/C(=C\c2ccccc2F)C(=O)O1	-7	-16	1.1	1.2	0	1	·
O=C(CSc1cccc[n+]1[O-])c1cc2ccccc2o1	-5	0	1	1	-5	1.1	·
Fc1cccc2sc(Nc3nnc(-c4ccccc4)o3)nc12	27	-20	0.73	1.2	-5	1	37*
O=C(O)Cn1nnc(-c2cccs2)n1	3	4	0.97	0.96	-1	1	·
CC[n+]1c(/C=C/N(C)c2ccccc2)oc2ccc(Cl)cc21	2	-2	0.98	1	-2	1	·
O=C(Nc1ccc(Cl)c(Cl)c1)Nc1cc(S(=O)(=O)N2CCOCC2)ccc1N1CCCC1	-212	-43	3.1*	1.4	25	0.8	-153
CCS(=O)(=O)N1CCC(C(=O)Nc2cccc(F)c2)CC1	11	-6	0.89	1.1	·	·	·
O=C(Nc1cccc(Cl)c1)Nc1cc(S(=O)(=O)N2CCCCC2)ccc1Cl	-257	-11	3.6*	1.1	21	0.8	-108
O=C(Nc1ccc(F)c(Cl)c1)Nc1csc2ccccc12	-387	8	4.9*	0.92	·	·	-115
S=C(NCc1cccnc1)Nc1cccc(Cl)c1	-14	-4	1.1	1	11	0.9	·
CC(=O)Nc1ccc(N/C(N)=N/c2nc(C)cc(C)n2)cc1	-6	11	1.1	0.89	-1	1	·
COc1ccc(CCC(=O)OCC(=O)N2CCN(S(=O)(=O)c3ccc(C)cc3C)CC2)cc1	10	-4	0.9	1	·	·	·
CSCCC(NS(=O)(=O)c1ccccc1F)C(=O)NCC(C)(C)N1CCOCC1 (stereo not given)	5	-4	0.95	1	·	·	·
CC(C)(C)C1CCC2(CC1)C(Nc1cccc(C(F)(F)F)c1)=NC(=S)N2CC#N (stereo not given)	17	10	0.83	0.9	3	1	·
CCn1cc(CN2CCC(C(=O)Nc3cccc(-c4cccc(F)c4)c3)CC2)cn1	-104	-3	2*	1	·	·	-166
Cc1sc(NC(=O)CCCCC(=O)Nc2sc(C)c(C)c2C(=O)O)c(C(=O)O)c1C	2	-2	0.97	1	·	·	·
CSc1ccc(CN2CCC(n3nccc3NC(=O)CCCc3ccccc3)CC2)cc1	-171	-84	2.7*	1.8	·	·	-126
CCn1c(SCC(=O)c2ccc(O)c(O)c2)nnc1-c1ccccc1OC	44*	-1	0.56	1	20	0.8	63*
CCn1c(C(O)c2cc(OC)c(OC)c(OC)c2)nc2ccccc21 (stereo not given)	-6	-11	1.1	1.1	·	·	·
COc1cc(NC(=O)NCC2CCN(Cc3ccccc3F)CC2)cc(OC)c1	-208	-32	3.1*	1.3	·	·	-167
COc1cc(/C=C/C(=O)/C=C(O)/C=C/c2ccc(O)c(OC)c2)ccc1O	61*	·	0.39	·	·	·	53*
O=C(NCc1ccc2c(c1)OCO2)c1cc2c(s1)CSC2	45*	15	0.55	0.85	13	0.9	59*
COC(=O)C/C=N/N=C1/NC(=O)/C(=C/C(=O)O)S1	54*	18	0.47	0.82	·	·	42*
C=C(C)c1cccc(C(C)(C)NC(=O)Nc2ccc(C(N)=O)cc2)c1	-123	-15	2.2*	1.1	-28	1.3	-118

Screening results from PubChem BioAssay.
